In the library only some 1.6% were active in any assay of this set; here they are far more common.
UHRF1 MBD2 ctr: UHRF1 methylated DNA binding inhibitors, primary screen, counter-screen for MBD2 inhibitor project, biochemical, TR-FRET, human UHRF1, single concentration; E3 ubiquitin-protein ligase UHRF1 (Homo sapiens), Q96T88; UHRF1 binding to methylated oligo; inhibition, % at 4.4 µM; actives 0.75% (n = 370,000); in the data active = inhibition above about 21%;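 also: UHRF1 SRA domain binding a hemimethylated CpG hairpin DNA probe; 0% = median of test compound wells and 100% = reference inhibitor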
LEDGF integ inh: blockers of LEDGF/p75-dependent integrase strand transfer – biochemical, TR-FRET, high throughput, primary screen | HIV-1 integrase (with human LEDGF/p75) | TR-FRET IN-LEDGF/p75 DNA integration, Eu/Cy5 | inhibition, % at 3.7 µM | actives 0.64% (n = 370,000) | AID 743269, 2014;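 active = inhibition above the screen-wide mean plus 3 SD, cut at about 13% in these data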;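 also: signal is the Cy5 over europium emission ratio at 671 and 618 nm; 0% = plate median of compound wells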
MBD2 inh: inhibitors of MBD2 binding to methylated DNA, primary screen, biochemical, TR-FRET, DNA-binding domain, human | actives 0.31% (n = 370,000) | MBD2 binding to methylated oligonucleotide | Methyl-CpG-binding domain protein 2 (Homo sapiens), Q9UBB5 | inhibition, % at 4.4 µM; in the data active = inhibition above about 13%
TDP2 inh: human TDP2 enzyme inhibitors, primary screen, biochemical, epi absorbance, recombinant enzyme | Tyrosyl-DNA phosphodiesterase 2 (Homo sapiens), O95551 | inhibition, % at 12.8 µM | T5PNP hydrolysis, p-nitrophenol absorbance 415 nm | AID 720702, 2013 | actives 0.34% (n = 370,000);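 active = inhibition above the mean of all tested compounds plus 3 SD, set per campaign, cut at about 25% in these data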;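 also: 0% = DMSO with enzyme and 100% = buffer with substrate but no TDP2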
Target sequence (O95551 whole entry, looked up): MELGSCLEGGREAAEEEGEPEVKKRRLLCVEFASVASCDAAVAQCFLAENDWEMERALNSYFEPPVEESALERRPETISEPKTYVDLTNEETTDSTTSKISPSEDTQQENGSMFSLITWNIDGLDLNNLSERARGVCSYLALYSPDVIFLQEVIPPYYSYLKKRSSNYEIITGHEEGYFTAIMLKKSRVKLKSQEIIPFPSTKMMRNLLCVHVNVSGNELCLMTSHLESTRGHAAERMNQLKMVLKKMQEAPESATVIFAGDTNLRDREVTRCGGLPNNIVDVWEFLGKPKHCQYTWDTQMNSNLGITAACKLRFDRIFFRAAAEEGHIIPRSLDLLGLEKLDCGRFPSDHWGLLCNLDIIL
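Read-out basis: percent inhibition. System: recombinant human TDP2. Buffer or medium: Mg2+-containing Tris-HCl buffer, pH 7.5. Repeats: single replicate. Timing: reaction 2 h, 37 °C. Benchmarks: high control without enzyme, low control DMSO plus TDP2. Probe or stimulus: 5 mM T5PNP. Doses: 12.8 µM only. Measured by: epi absorbance of p-nitrophenol freed from T5PNP by hydrolysis.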
* = called active by the depositor.

SMILES	UHRF1 MBD2 ctr	LEDGF integ inh	MBD2 inh	TDP2 inh
Cc1cccc(CN2CCSCCS2(=O)=O)c1	-2	-3	-3	2
O=C(O)c1cc([N+](=O)[O-])ccc1NCCc1ccccc1	25*	-3	11	-8
COC(=O)[C@]12C[C@H](CC(=O)NCCc3ccccc3OC)C(=O)N(Cc3ccc(Cl)cc3Cl)C1=C[C@H](C1CCCC1)O[C@@H]2C	1	-1	-2	10
O=S(=O)(N1CCCCC1)n1c(Cc2ccccc2)nc2ccccc21	35*	0	5	0
CC(C)(C)c1ccc(OCCCN2CCC(C(O)(c3ccccc3)c3ccccc3)CC2)cc1	0	-1	2	3
Cc1c(C(C)c2ccccc2O)c2ccccc2n1C (stereo not drawn)	-3	-4	4	4
Cc1ccc(C)c(NC(=O)CN(C)S(=O)(=O)c2cccc3cccnc23)c1	27*	-2	13	-14
COc1ccccc1CNC(=O)COC(=O)c1cc(-c2ccco2)nc2ccccc12	31*	10	20*	5
S=C(NC1CCCCC1)N1CCN(Cc2ccccc2Cl)CC1	0	-4	7	6
COc1ccc(CN(C)CCCn2cnc3c(SC)ncnc32)cc1OC	29*	-4	3	9
Cc1ccc(NC(=O)CC2(CC(=O)O)CCCC2)cc1	-1	1	4	3
CN(C)CCCCCNCCCNC(=O)/C=N\O	-3	-2	1	-4
F[B-](F)(F)COCc1ccccc1C#Cc1ccccc1	-2	5	-4	-3
O=C(O)c1ccc2c3c(cccc13)C(=O)N(c1ccccc1)C2=O	15	5	6	11
CCCCNC(=O)C[C@H]1C[C@@]2(C(=O)OC)C(=C[C@H](C(C)(C)C)O[C@@H]2C)N(Cc2ccco2)C1=O	0	-4	4	3
O=C(Nc1ccc(S(=O)(=O)NCC2CCCO2)cc1)c1ccc(Cl)cc1[N+](=O)[O-] (stereo not drawn)	3	2	-6	2
COc1ccc(/C=C/C(=O)NCCCc2ccccc2)cc1	2	0	3	9
O=C(/C=C/c1cccc([N+](=O)[O-])c1)NCCc1ccc(F)cc1	38*	0	-1	4
COc1ccc(-c2[nH]ncc2CN(C)CCN2CCOCC2)cc1F	22*	2	11	-13
COc1ccccc1CN1CCN(C(=O)c2ccco2)CC1	0	0	-1	11
Cc1cccc(C(=O)Nc2nc3ncccn3c2-c2ccc(C(F)(F)F)cc2)c1	0	1	5	0
CCCCSc1nc2[nH]ncc2c(=O)[nH]1	68*	1	-6	-2
O=C(CSc1n[nH]c(=O)n1-c1ccc2c(c1)OCCO2)Nc1ccccc1	27*	1	-2	21
CCC/C(=N\NC(=O)c1cccc(C)c1)c1ccccc1	33*	4	0	-5
N#Cc1cccc(NC(=O)OCCCN2CCC3(CCCCC3)C2=O)c1	2	2	-3	-3
SMILES	UHRF1 MBD2 ctr	LEDGF integ inh	MBD2 inh	TDP2 inh
NC(=O)c1sc2nc(-c3ccccc3)ccc2c1N	-2	-5	0	0
Cc1ccccc1-c1cc2nc(NCc3ccncc3)n(C)c(=O)c2s1	2	4	1	-12
COc1cccc(Oc2ccc(OC)cc2C(=O)O)c1	26*	1	6	3
COC(=O)C1CN(Cc2cn(Cc3ccc(C)cc3)nn2)CCS(=O)(=O)N1Cc1ccc(F)cc1 (stereo not drawn)	11	7	2	3
CN(C)CCNc1ncnc2c1sc1nc(N3CCCC3)c3c(c12)CC(C)(C)OC3	23*	-3	9	-4
CC(=O)N1CCN(C(=O)C2CCCN(C(=O)c3ccc4c(c3)NC(=O)CS4)C2)CC1 (stereo not drawn)	0	2	-4	5
COC(=O)c1cc2c(c3c4cc(C)ccc4n(S(=O)(=O)c4ccc(OC)cc4)c13)C(=O)N(C)C2	-1	-2	-2	2
COc1cc(O)c(C(CCN2CCN(c3ccccc3)CC2)c2ccc(N(C)C)cc2)c(OC)c1 (stereo not drawn)	22*	3	8	12
O=C(COC(=O)c1ccc([N+](=O)[O-])o1)NC1CCS(=O)(=O)C1 (stereo not drawn)	-6	4	0	11
CC(C)CCN(CCC(C)C)C(CO)(CO)CO	22*	-6	11	2
COc1ccccc1OCC(=O)Nc1cc(S(=O)(=O)N2CCCCC2)ccc1N1CCCCC1	27*	-2	10	3
Oc1ccc2c(c1)C1CCCC1(N1CCOCC1)O2 (stereo not drawn)	14	31*	2	5
CC(COc1cccc(OC(F)(F)F)c1)CN1CCC(C(O)(c2ccccc2)c2ccccc2)CC1 (stereo not drawn)	-1	-1	2	-13
COC(=O)C[C@@H]1CC[C@@H]2[C@@H](COc3ccc(NC(=O)Nc4ccccc4)cc3C(=O)N2C)O1	0	3	-7	6
CCC(=O)Nc1ccc(C(=O)NNC(=O)c2cc(OC)c(OC)c(OC)c2)cc1	2	2	-2	4
CCCCNS(=O)(=O)c1ccc(OC)c2ncccc12	5	4	-3	-18
Cc1ccc(C(=O)OCC(=O)NCCNC(=O)COC(=O)c2ccc(C)s2)s1	30*	1	-1	8
COc1cccc(CC(=O)N(Cc2ccccc2)c2ccccc2C(=O)Nc2cc(OC)ccc2OC)c1	0	-3	-4	-11
COc1cc2c(C(F)(F)F)c(-c3ccsc3)oc(=O)c2cc1OC	21*	1	7	5
CCc1c(C(=O)C(C)O)c2n3c1CCC[C@@H]3CC2 (stereo partly drawn)	1	-2	9	1
O=C(OCC(=O)N1CCc2ccccc21)c1ccccc1F	4	4	2	-1
Cc1ccc(CNCc2cccnc2)s1	26*	-2	-1	-9
CN(Cc1ccco1)c1ncnc2ccc(-c3ccoc3)cc12	22*	20*	13	-4
COC(=O)c1ccc2nc(C3CCCCC3)c(Cc3ccc(C)cc3)n2c1	23*	-3	11	-3
COc1cccc(C(=O)NCc2nnc(SCC(=O)Nc3nccs3)n2-c2ccccc2)c1	95*	1	2	-8
